Measurements: ChEMBL document CHEMBL4368930, “Synthesis and anti-HSV activity of tricyclic penciclovir and hydroxybutylguanine derivatives” (Bioorg Med Chem, 2019)

Legend:
[1] = Cytotoxicity against HEL cells assessed as effect on cell morphology at 0.32 to 200 uM by microscopic analysis; assay type: cell-based; conditions: human
[2] = system: Human alphaherpesvirus 2; test: Antiviral activity against herpes simplex virus 2 G infected in HEL cells assessed as reduction in virus-induced cytopathogenicity by microscopic analysis; assay type: functional, organism-based; conditions: Human alphaherpesvirus 2, G
Outline: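 Confluent cell monolayers were inoculated with 100 CCID50 of virus or 20 PFU. After a 1–2 h adsorption, residual virus was removed and cultures were incubated with the test compounds at 200, 40, 8, 1.6 and 0.32 μM. Cytopathicity was scored once it was complete in untreated infected controls.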

[3] = system: Z-138; test: Cytostatic activity against human Z138 cells; assay type: ADME, cell-based
[4] = system: Human betaherpesvirus 5; test: Antiviral activity against Human cytomegalovirus AD169 assessed as reduction in virus-induced cytopathogenicity by microscopic analysis; assay type: functional, organism-based; conditions: Human betaherpesvirus 5, strain AD169
[5] = system: Human alphaherpesvirus 3; test: Antiviral activity against thymidine kinase deficient Varicella-zoster virus 07-1 infected in HEL cells assessed as reduction in virus plaque formation; assay type: functional, organism-based; conditions: Human alphaherpesvirus 3, 07-1, HEL
[6] = system: CAPAN-1; test: Cytostatic activity against human Capan1 cells; assay type: ADME, cell-based
[7] = system: K562; test: Cytostatic activity against human K562 cells; assay type: ADME, cell-based
[8] = system: Human alphaherpesvirus 1; test: Antiviral activity against thymidine kinase deficient and aciclovir resistant herpes simplex virus 1 KOS infected in HEL cells assessed as reduction in virus-induced cytopathogenicity by microscopic analysis; assay type: functional, organism-based; conditions: Human alphaherpesvirus 1, strain KOS
[9] = system: Human alphaherpesvirus 1; test: Antiviral activity against herpes simplex virus 1 KOS infected in HEL cells assessed as reduction in virus-induced cytopathogenicity by microscopic analysis; assay type: functional, organism-based; conditions: Human alphaherpesvirus 1, strain KOS
[10] = system: Human alphaherpesvirus 3; test: Antiviral activity against Varicella-zoster virus Oka harboring thymidine kinase infected in HEL cells assessed as reduction in virus plaque formation; assay type: functional, organism-based; conditions: Human alphaherpesvirus 3, Oka
[11] = system: HL-60; test: Cytostatic activity against human HL60 cells; assay type: ADME, cell-based
[12] = Cytostatic activity against human DND41 cells; assay type: ADME, cell-based
[13] = system: NCI-H460; test: Cytostatic activity against human NCI-H460 cells; assay type: ADME, cell-based
[14] = Cytostatic activity against human HAP1 cells; assay type: ADME, cell-based
[15] = system: Human betaherpesvirus 5; test: Antiviral activity against Human cytomegalovirus Davis assessed as reduction in virus-induced cytopathogenicity by microscopic analysis; assay type: functional, organism-based; conditions: Human betaherpesvirus 5, Davis
[16] = system: TERT-RPE1; test: Cytostatic activity against human hTERT-RPE1 cells; assay type: ADME, cell-based; conditions: RPE-1
Outline: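 Cell proliferation was measured against the number of cells in untreated controls.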

Structure (SMILES) | MCC at up to 200 µM [1] | EC50 [2] | IC50 [3] | EC50 [4] | EC50 [5] | IC50 [6] | IC50 [7] | EC50 [8] | EC50 [9] | EC50 [10] | IC50 [11] | IC50 [12] | IC50 [13] | IC50 [14] | EC50 [15] | IC50 [16]
Nc1nc2c(ncn2CCCCO)c(=O)[nH]1 | > 100 µM | 2.1 µM | > 100 µM | > 100 µM | > 100 µM | 72.7 µM | > 100 µM | 10 µM | 1.5 µM | 76.5 µM | > 100 µM | > 100 µM | > 100 µM | > 100 µM | > 100 µM | > 100 µM
O=c1c2ncn(CCC(CO)CO)c2nc2[nH]c(-c3ccc(O)cc3)cn12 | > 100 µM | 2.3 µM | > 100 µM | > 100 µM | ≥ 74.5 µM | > 100 µM | > 100 µM | > 100 µM | 7.6 µM | 9.6 µM | > 100 µM | > 100 µM | > 100 µM | > 100 µM | > 100 µM | > 100 µM
COc1ccc(-c2cn3c(=O)c4ncn(CCC(CO)CO)c4nc3[nH]2)cc1 | > 100 µM | 0.8 µM | > 100 µM | > 100 µM | 100 µM | > 100 µM | > 100 µM | 0.8 µM | 1.5 µM | 66.9 µM | > 100 µM | > 100 µM | > 100 µM | > 100 µM | > 100 µM | > 100 µM
O=c1c2ncn(CCC(CO)CO)c2nc2[nH]c(-c3ccc4c(c3)OCO4)cn12 | ≥ 100 µM | 40.9 µM | > 100 µM | > 100 µM | > 100 µM | 78.8 µM | > 100 µM | > 100 µM | 44.7 µM | > 20 µM | > 100 µM | > 100 µM | > 100 µM | > 100 µM | > 100 µM | > 100 µM
O=c1c2ncn(CCC(CO)CO)c2nc2[nH]c(-c3ccc(Oc4ccccc4)cc3)cn12 | > 100 µM | > 100 µM | > 100 µM | > 100 µM | > 100 µM | 46.4 µM | > 100 µM | > 100 µM | > 100 µM | 62.8 µM | 63.3 µM | 90.4 µM | 47.2 µM | 44 µM | > 100 µM | 16.9 µM
CCOc1ccc(-c2cn3c(=O)c4ncn(CCC(CO)CO)c4nc3[nH]2)cc1 | > 100 µM | > 20 µM | > 100 µM | > 100 µM | > 100 µM | > 100 µM | > 100 µM | > 100 µM | 76.5 µM | > 100 µM | > 100 µM | > 100 µM | 95.4 µM | > 100 µM | > 100 µM | > 100 µM
Nc1nc2c(ncn2CCC(CO)CO)c(=O)[nH]1 [PENCICLOVIR] | > 100 µM | 0.2 µM | > 100 µM | > 100 µM | 33.4 µM | 93 µM | > 100 µM | 0.2 µM | 0.8 µM | 3.5 µM | > 100 µM | > 100 µM | > 100 µM | > 100 µM | > 100 µM | > 100 µM
